Assay outcomes (PubChem)
TAAR1 agonist: human TAAR1 agonism | 360,000 compounds, 0.99% hits | Q96RJ0 | activation, % at 3 µM | CHO RD-HGA16 TAAR1, Fluo-8 calcium fluorescence; vehicle wells 0%, saturating PEA agonist 100% | AID 624467;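 active = activation above the mean activation of all test compounds in the run plus 3 SD, cut at about 38% in these data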
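Repeats: no replicates (n 1) | Material: CHO-derived RD-HGA16 cells with stable Gα16 and human TAAR1 | Technique: Kinetic Fluo-8 calcium fluorescence | Schedule: 17-24 h seeding, 75 min 37 °C dye, 30 min RT | Evaluation: % activation from peak over basal fluorescence ratio, DMSO-to-PEA scaled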
OX1R antag-1: antagonists of human orexin 1 receptor; O43613; CHO/OX1R cells, Fluo-8 calcium fluorescence, orexin A; inhibition, % at 5 µM; 330,000 compounds, 0.43% hits; AID 434989;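 active = inhibition above its plate's threshold, mean inhibition of all tested compounds on the plate plus 3 SD, cut at about 37% in these data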;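 note: 0% = orexin A challenge wells and 100% = SB-334867-A antagonist wells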
Target sequence (O43613 whole entry, looked up): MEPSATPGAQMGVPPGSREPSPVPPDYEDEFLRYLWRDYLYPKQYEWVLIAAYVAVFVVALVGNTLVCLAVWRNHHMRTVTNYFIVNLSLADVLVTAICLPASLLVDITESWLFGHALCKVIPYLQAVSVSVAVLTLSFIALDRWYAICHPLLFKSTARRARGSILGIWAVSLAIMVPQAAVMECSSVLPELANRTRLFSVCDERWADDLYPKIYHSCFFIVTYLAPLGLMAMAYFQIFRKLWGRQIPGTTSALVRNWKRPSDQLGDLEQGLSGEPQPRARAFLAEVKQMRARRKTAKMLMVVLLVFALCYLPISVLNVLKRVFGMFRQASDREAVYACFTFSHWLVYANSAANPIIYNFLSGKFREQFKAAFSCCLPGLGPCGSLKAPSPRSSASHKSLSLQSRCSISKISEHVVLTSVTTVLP
OX1R antag-2: antagonists of human orexin 1 receptor (OX1R). inhibition, % at 6.6 µM. AID 485270. O43613. OX1R-expressing cells, FRET antagonist read-out. 330,000 compounds, 1.8% hits; in the data active = inhibition mostly above about 38%, no sharp cut-off; inactive = mostly below about 40%;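 note: 0% = agonist challenge alone and 100% = reference antagonist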
GPR7 antagonist: human neuropeptides B/W receptor 1 antagonism | P48145 | inhibition, % at 4.4 µM | 290,000 compounds, 1.1% hits | GPR7-expressing cells, fluorescence antagonist assay | AID 1861; in the data active = inhibition above about 16%, passing the limit was not always enough;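 note: cells stimulated with the agonist NPW; 0% = agonist with vehicle and 100% = vehicle without agonist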
Target sequence (P48145 whole entry, looked up): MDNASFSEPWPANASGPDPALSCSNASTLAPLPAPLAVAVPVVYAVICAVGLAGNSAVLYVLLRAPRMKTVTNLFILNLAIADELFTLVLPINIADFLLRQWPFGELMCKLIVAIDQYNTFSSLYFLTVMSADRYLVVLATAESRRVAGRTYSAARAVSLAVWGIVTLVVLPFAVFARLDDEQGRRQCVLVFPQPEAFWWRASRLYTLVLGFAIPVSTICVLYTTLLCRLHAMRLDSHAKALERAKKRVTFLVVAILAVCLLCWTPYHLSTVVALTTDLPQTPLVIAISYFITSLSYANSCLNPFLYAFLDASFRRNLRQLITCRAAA
CHO parental Ca: signal in parental CHO cells, OX1R antagonist counter-screen. 330,000 compounds, 0.63% hits. inhibition, % at 5.6 µM. parental CHO-K1, ATP-induced calcium, Fluo-8 fluorescence. AID 463079;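 active = inhibition above that plate's mean sample inhibition plus 3 SD, cut at about 26% in these data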;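 note: 0% = ATP-challenged DMSO wells and 100% = DMSO wells without ATP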
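Material: parental CHO cells / Compound: single nominal dose of 5.6 µM per compound / Signal: Fluo-8 fluorescence / Replicates: singlicate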
TAAR1 antag: human TAAR1 antagonism; inhibition, % at 3 µM; Q96RJ0; 360,000 compounds, 1.5% hits; CHO RD-HGA16 TAAR1, Fluo-8 calcium fluorescence, antagonist;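 active = inhibition above a per-plate cutoff, the mean inhibition of test compounds on that plate plus 3 SD, cut at about 49% in these data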;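 note: 0% = DMSO plus EC80 beta-PEA response and 100% = DMSO alone without agonist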
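Material: CHO RD-HGA16 cells bearing hTAAR1; compound dosing: one-point dosing, 3 µM nominal final; schedule: dye loading 75 min at 37 °C, then 30 min room temperature; measured by: calcium fluorescence with Fluo-8; control set: vehicle and agonist controls; replication: n of 1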
TAAR1 ag confirm: confirmation of human TAAR1 agonists; shares compounds with TAAR1 agonist; 2,400 compounds, 82% hits; AID 651783; activation, % at 3 µM; CHO RD-HGA16 TAAR1, Fluo-8 calcium fluorescence; scaled: DMSO 0%, maximal phenethylamine 100%;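 active = activation above a cutoff set at the run's mean compound activation plus 3 SD, cut at about 39% in these data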
Ga16 ag counter: nonselective agonist in parental cells, TAAR1 agonist counter-screen. shares compounds with TAAR1 agonist. CHO-Ga16 parental, Fluo-8 calcium fluorescence; normalized to maximal ATP response, DMSO zero. activation, % at 3 µM. 2,400 compounds, 50% hits. AID 651787;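 active = activation above the run cutoff, the mean activation over all tested wells plus 3 SD, cut at about 12% in these data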;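 note: 0% = DMSO wells and 100% = maximal ATP response on the peak over basal ratio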
TAAR1 desensitize: counter-screen for human TAAR1 agonists: agonists that desensitize TAAR1. shares compounds with TAAR1 agonist. CHO RD-HGA16 hTAAR1, Fluo-8 calcium, beta-PEA response inhibition. inhibition, % at 3 µM. 2,400 compounds, 46% hits;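 active = inhibition above the run cutoff, the mean inhibition of all test compounds plus 3 SD, cut at about 49% in these data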;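 note: beta-PEA stimulus applied at its EC80; loss of beta-PEA calcium signal after compound pretreatment read as receptor desensitization; 0% = DMSO with beta-PEA at EC80 and 100% = DMSO alone without agonist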
Ga16 nonsel ant: nonselective Ga16 antagonist in TAAR1 agonist counter-screen; CHO-Ga16 ATP-induced calcium, Fluo-8 fluorescence; inhibition, % at 3 µM; shares compounds with TAAR1 agonist; 2,400 compounds, 39% hits;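 active = inhibition above the plate's mean compound inhibition plus 3 SD, computed per plate, cut at about 22% in these data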;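 note: 0% = EC80 ATP with DMSO and 100% = DMSO wells without ATP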
* = called active by the depositor; x = no result given. Compounds with a hit are over-represented: about 4.5% of the library has one in this group of screens.

SMILES | TAAR1 agonist | OX1R antag-1 | OX1R antag-2 | GPR7 antagonist | CHO parental Ca | TAAR1 antag | TAAR1 ag confirm | Ga16 ag counter | TAAR1 desensitize | Ga16 nonsel ant
Cc1ccc(-n2nc3c(=O)n(CC(=O)NCCc4ccccc4C)nc(C)c3c2C)cc1 | x | -22 | 14 | 9 | -14 | x | x | 2 | x | 7
Cc1ccc(/C=N/NC(=O)c2nnn(-c3nonc3N)c2-c2ccc3c(c2)OCO3)s1 | 82* | -5 | 43* | -10 | -2 | 42 | 97* | 61* | 40 | 20
O=c1cc(Nc2ccc3c(c2)OCCO3)[nH]c(=O)n1C1CCCCC1 | 10 | -18 | 12 | 8 | -17 | 9 | x | x | x | x
CC1OC2CC(=O)OC2C2=C1C(=O)c1c(O)cccc1C2=O (stereo not drawn) | 64* | x | x | x | x | 58* | 69* | 41* | 71* | 62*
CSCCNC(=O)C1(C)CCN1C(=O)c1cc(C)n(C)n1 (stereo not drawn) | 0 | x | x | x | x | -4 | x | x | x | x
Cc1c(Cl)cccc1NC(=O)Nc1ccc(C(N)=O)cc1 | 52* | 7 | 20 | -5 | -7 | -8 | 60* | 1 | 24 | 9
O=C(NCC(c1ccco1)N1CCc2ccccc2C1)C(=O)Nc1ccc(F)cc1F (stereo not drawn) | 58* | -7 | 21 | x | -16 | 14 | 41* | 5 | 10 | 16
O=C(N[C@@H](Cc1cccnc1)C(=O)N1CCC[C@H]1C(=O)NCCc1ccccc1Cl)C1CC1 | 46* | x | x | x | x | 26 | 70* | 0 | 58* | 6
COC(=O)c1ccc(NS(=O)(=O)c2ccc(SC)cc2)cc1 | 28 | -3 | 12 | -1 | 1 | -1 | x | x | x | x
O=C(CC(NCCc1ccccc1)C(=O)O)Nc1ccc(O)cc1 (stereo not drawn) | 50* | -6 | 5 | -6 | -1 | 6 | 91* | 1 | 74* | 6
COC(=O)C1CCN(C(=O)COC(=O)C2CCN(S(=O)(=O)c3c(Cl)cccc3Cl)CC2)CC1 | 5 | -7 | 8 | x | -5 | -14 | x | x | x | x
COc1ccc([N+](=O)[O-])cc1/C=N/NC(=O)Cc1ccccc1 | 4 | -13 | 21 | -2 | 4 | 0 | x | x | x | x
CCCCCCCC(=O)N/N=C/c1ccc([N+](=O)[O-])o1 | 0 | -21 | 37 | -7 | -2 | 4 | x | x | x | x
O=C(CC1Nc2ccccc2NC1=O)NCCc1ccccc1 (stereo not drawn) | 91* | -12 | 29 | 4 | -11 | 57* | 98* | 2 | 74* | -8
O=c1c2nnn(-c3ccc(Cl)cc3)c2ncn1Cc1ccccn1 | 476* | -19 | 19 | -5 | -19 | 86* | 5 | 3 | 2 | 12
CCC(C)NC(=O)c1ccc(N2CC3CC(C2)c2cccc(=O)n2C3)c(NC(=O)c2ccc(Br)o2)c1 (stereo not drawn) | 1 | 6 | 8 | -2 | -12 | -19 | x | x | x | x
CC(C)C(N)c1csc(Nc2ccc(C(=O)c3ccccc3)cc2)n1 (stereo not drawn) | 48* | x | x | x | x | -4 | 62* | 14* | 20 | 25*
O=c1cc(-c2ccsc2)oc2cc(-c3ccc4c(c3)OCO4)ccc12 | 0 | -12 | 13 | x | -16 | 15 | x | x | x | x
CC(C)(C)CN1CCNC(=O)C1CC(=O)N1CCOc2ccccc2C1 (stereo not drawn) | 59* | -20 | 18 | -10 | -8 | 1 | 54* | 3 | 3 | 7
O=C(NCCc1ccco1)C(=O)NCC1OCCCN1S(=O)(=O)c1ccccc1 (stereo not drawn) | 66* | 7 | 23 | -11 | -12 | 24 | 36 | 6 | 10 | 9
COc1ccc(N2CCN(C(=O)C(=O)c3cccc([N+](=O)[O-])c3)CC2)cc1 | -1 | x | x | x | x | -9 | x | x | x | x
CCOC(=O)COc1ccc2c(c1)C(=O)CC1(CCN(C(C)=O)CC1)O2 | 13 | -12 | 7 | 5 | -12 | 1 | x | x | x | x
Cc1cccc(C)c1NC(=O)C(CCc1ccccc1)N1CCC(c2ccccc2)CC1 (stereo not drawn) | 2 | x | x | x | x | 37 | x | x | x | x
Cc1cccc(C(=O)NC(=S)NNC(=O)COc2c(C)cccc2C)c1 | 126* | -15 | 9 | 4 | 1 | 90* | 143* | 119* | 96* | 63*
COc1ccc(C(=O)Nc2ccc(C(=O)c3ccccc3)cc2)cc1 | 12 | 4 | 24 | x | 18 | 27 | x | x | x | x
SMILES | TAAR1 agonist | OX1R antag-1 | OX1R antag-2 | GPR7 antagonist | CHO parental Ca | TAAR1 antag | TAAR1 ag confirm | Ga16 ag counter | TAAR1 desensitize | Ga16 nonsel ant
O=C(N[C@@H](Cc1cccnc1)C(=O)N1CCC[C@H]1C(=O)NCCc1ccccc1Cl)c1cccs1 | 48* | x | x | x | x | 48 | 82* | 4 | 84* | 4
c1cc2c(cc1C1CCCCC1)c1c3n2CCN=C3CCC1 | 66* | -9 | 2 | 13 | 2 | 44 | 59* | 24* | 39 | 17
COc1cccc(CNC(=O)CN(c2ccc(C(C)C)cc2)S(=O)(=O)c2c(C)noc2C)c1 | -1 | -16 | 8 | 5 | -29 | 18 | x | x | x | x
COc1ccc(S(=O)(=O)n2nc(OC(=O)c3ccccc3)cc2N)cc1 | 57* | -1 | 13 | 8 | -9 | 7 | 51* | 13* | 6 | 16
O=C(CCCOc1ccccc1)NCCc1ccccc1 | x | 14 | 7 | 4 | -6 | x | x | 2 | x | 7
CC(=O)C(Cc1ccccc1)NC(=O)COC(=O)CCN1C(=O)C2CC=CCC2C1=O (stereo not drawn) | 1 | -11 | 13 | x | -10 | -11 | x | x | x | x
Nc1[nH]c(C(=O)c2ccccc2)c(-c2ccc3ccccc3c2)c1C(=O)NCc1ccc(F)cc1 | 5 | x | x | x | x | -32 | x | x | x | x
COc1ccccc1CC(=O)NCCc1ccccc1 | 69* | 5 | -2 | -2 | -11 | 15 | 85* | 2 | 77* | 5
C[C@@H]1CCCCO[C@@H](CN(C)C(=O)c2ccncc2)[C@@H](C)CN([C@H](C)CO)C(=O)c2cc(N(C)C)ccc2O1 | 0 | x | x | x | x | -9 | x | x | x | x
